The test system of assay [1] is Staphylococcus aureus. Put plainly: Antibacterial activity against Staphylococcus aureus ATCC 25923 by microdilution method. It counts as functional. In outline: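 Standard broth microdilution MIC against S. aureus ATCC 25923, without albumin. Run in triplicate.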
For orientation: Broth dilution looks for growth in wells or tubes with falling amounts of substance.

Assay [2] in a line: Binding affinity to HSA 2 by isothermal titration calorimetry. More on the design: species or system Homo sapiens. Summed up:
(§1)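 ITC at 25 °C with 1 mL cell. Peptide (2.1 mM) injected in 20 aliquots of 5 µL, 400 s apart, into stirred (200 rpm) albumin (0.11 mM) in 50 mM Tris-HCl, 10 mM CaCl₂, pH 8.2. Dilution heats from peptide-into-buffer titrations were subtracted. First injection excluded. Isotherm fitted to a one-site model; KD = 1/Ka.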
For orientation: Isothermal titration calorimetry measures the heat released or taken up as one component is titrated into another.

Assay [3] has as its system Staphylococcus aureus. Put plainly: Antibacterial activity against Staphylococcus aureus ATCC 25923 in presence of HSA 1 by microdilution method. It counts as functional. Summed up:
(§2)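 Standard broth microdilution MIC against S. aureus ATCC 25923 with albumin in the assay at 0.55 mM. Albumin grades: BSA I, essentially fatty acid and globulin free, ≥99%. BSA II ≥96%. HSA I, essentially fatty acid free, ~99%. HSA II ≥96%. Run in duplicate.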

Assay [4] in a line: Binding affinity to BSA 2 by isothermal titration calorimetry. More on the design: species or system Bos taurus. In outline: as §1
A short description of assay [5]: Binding affinity to BSA 1 by isothermal titration calorimetry. More on the design: species or system Bos taurus. In outline:
as §1

Assay [6] has as its system Staphylococcus aureus. Put plainly: Antibacterial activity against Staphylococcus aureus ATCC 25923 in presence of BSA 1 by microdilution method. It counts as functional. Summed up:
as §2

In assay [7] the test system is Staphylococcus aureus. Kind of assay: Antibacterial activity against Staphylococcus aureus ATCC 25923 in presence of HSA 2 by microdilution method. It counts as functional. In outline:
as §2

Assay [8] in a line: Binding affinity to HSA 1 by isothermal titration calorimetry. More on the design: species or system Homo sapiens. In outline: as §1
In assay [9] the test system is Staphylococcus aureus. Kind of assay: Antibacterial activity against Staphylococcus aureus ATCC 25923 in presence of BSA 2 by microdilution method. It counts as functional. Summed up:
as §2

Structures are written as SMILES. In brackets after ≈: the same amount, converted by molar mass. Where a SMILES comes first, the peptide text is derived from it. [ ]: non-standard residue; d: D form. The star is where a group is joined. Bip = N[C@@H](Cc1ccc(-c2ccccc2)cc1)C(=O)O; NHPhenethyl = c1ccc(CCN*)cc1; NHBn = c1ccc(CN*)cc1; NHiPr = CC(C)N*

On to `N=C(N)NCCC[C@H](NC(=O)[C@H](Cc1ccc(-c2ccccc2)cc1)NC(=O)[C@@H](N)CCCNC(=N)N)C(=O)N(Cc1ccccc1)Cc1ccccc1`, for which the minimal inhibitory concentration (MIC) – broadly, the least concentration at which growth counts as inhibited – stood at 2 µg/mL (≈ 2.73 µM) with Staphylococcus aureus [1]; 6 µg/mL in the assay with Staphylococcus aureus [3]; 13 µg/mL in the assay on Staphylococcus aureus [6]; 11 µg/mL in the assay with Staphylococcus aureus [7]; 6 µg/mL in the assay on Staphylococcus aureus [9]. The Kd (commonly the equilibrium constant for the complex coming apart) in assay [2] is 15.9 µM; in assay [4], 12.3 µM; in assay [5], 10 µM; in [8], 10.4 µM.

With `N=C(N)NCCC[C@H](NC(=O)[C@H](Cc1ccc(-c2ccccc2)cc1)NC(=O)[C@@H](N)CCCNC(=N)N)C(=O)NCCc1ccccc1` (H-Arg-[Bip]-Arg-NHPhenethyl), the MIC turned out to be 4 µg/mL (≈ 6.09 µM) in the assay on Staphylococcus aureus [1] and 47 µg/mL in the assay with Staphylococcus aureus [6]. In addition, the Kd in assay [5] came out at 11.1 µM.

As for `N=C(N)NCCC[C@H](NC(=O)[C@H](Cc1ccc(-c2ccccc2)cc1)NC(=O)[C@@H](N)CCCNC(=N)N)C(=O)NCc1ccccc1` (H-Arg-[Bip]-Arg-NHBn), the MIC in the assay on Staphylococcus aureus [1] amounted to 5 µg/mL (≈ 7.78 µM); in the assay with Staphylococcus aureus [3], 40 µg/mL; with Staphylococcus aureus [6], 47 µg/mL; in the assay with Staphylococcus aureus [7] it was 80 µg/mL; with Staphylococcus aureus [9], 30 µg/mL. For the same compound, the Kd in assay [2] stood at 15.5 µM; in assay [4] it was 13 µM; in assay [5], 4.3 µM; in [8], 15.7 µM.

Turning to `N=C(N)NCCC[C@H](NC(=O)[C@H](Cc1ccc(-c2ccccc2)cc1)NC(=O)[C@@H](N)CCCNC(=N)N)C(=O)NCCCc1ccccc1`, the MIC in the assay on Staphylococcus aureus [1] turned out to be 2 µg/mL (≈ 2.98 µM); in the assay on Staphylococcus aureus [6], 25 µg/mL. Moreover, the Kd in [5] worked out at 22.2 µM.

With `C[C@@H](CNC(=O)[C@H](CCCNC(=N)N)NC(=O)[C@H](Cc1ccc(-c2ccccc2)cc1)NC(=O)[C@@H](N)CCCNC(=N)N)c1ccccc1`, the MIC against Staphylococcus aureus [1] was found to be 4 µg/mL (≈ 5.96 µM); in the assay with Staphylococcus aureus [6], 31 µg/mL. For the same compound, binding in assay [5] was put at a Kd of 12.2 µM.

`C[C@H](CNC(=O)[C@H](CCCNC(=N)N)NC(=O)[C@H](Cc1ccc(-c2ccccc2)cc1)NC(=O)[C@@H](N)CCCNC(=N)N)c1ccccc1`: the MIC with Staphylococcus aureus [1] amounted to 4 µg/mL (≈ 5.96 µM); in the assay on Staphylococcus aureus [6], 31 µg/mL. The compound further displayed an equilibrium dissociation constant (Kd) in assay [5] of 12.4 µM.

On to `CCN(Cc1ccccc1)C(=O)[C@H](CCCNC(=N)N)NC(=O)[C@H](Cc1ccc(-c2ccccc2)cc1)NC(=O)[C@@H](N)CCCNC(=N)N`, for which the values for the MIC against Staphylococcus aureus [1] and in the assay on Staphylococcus aureus [6] were 5 µg/mL (≈ 7.45 µM) and 38 µg/mL, respectively. Further, binding in [5] was put at a Kd of 17.3 µM.

In the case of `CC(C)NC(=O)[C@H](CCCNC(=N)N)NC(=O)[C@H](Cc1ccc(-c2ccccc2)cc1)NC(=O)[C@@H](N)CCCNC(=N)N` (H-Arg-[Bip]-Arg-NHiPr), the MIC in the assay with Staphylococcus aureus [1] came to 47 µg/mL (≈ 79 µM); with Staphylococcus aureus [3], 113 µg/mL; in the assay on Staphylococcus aureus [6], 110 µg/mL; in the assay on Staphylococcus aureus [7], 100 µg/mL; in the assay on Staphylococcus aureus [9], 80 µg/mL. In addition, the Kd was 18.2 µM in assay [2], 14.5 µM in assay [4], 14.1 µM in assay [5] and 10.8 µM in [8].

As for `CN(Cc1ccccc1)C(=O)[C@H](CCCNC(=N)N)NC(=O)[C@H](Cc1ccc(-c2ccccc2)cc1)NC(=O)[C@@H](N)CCCNC(=N)N`, the MIC in the assay on Staphylococcus aureus [1] came to 7 µg/mL (≈ 10.7 µM); in the assay on Staphylococcus aureus [6], 38 µg/mL. The Kd in assay [5] stood at 6.7 µM.
